Test results as given in article PMC12977181 (Journal of natural products, 2025).
“Also recorded” adds a separate entry of the source. Where two headings read alike, the source gives them in different places.

Tests used:
[1] = test system: HEK293 cells; details: cited from earlier work
[2] = test system: breast cancer cell lines; details: cited from earlier work
[3] = test system: primary mouse DRG neurons; assay: Functional calcium imaging in primary mouse DRG neurons; type: cell-based; details: 10 μM Ver E
How it was run: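 DRGs from an 18-week-old male Nestin-Cre × Cre-dependent GCaMP6f mouse were digested with papain (15 IU/mL) plus collagenase (2.25 mg/mL) at 37 °C for 20 min and plated at 450,000–500,000 cells/mL in Neurobasal A. Imaging ran 24 h later with FITC optics. Maximum fluorescence was taken during direct 10 μM exposure and during SOCE, against 0.1% DMSO vehicle. Unpaired two-tailed t tests; SEM; n = cells.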

[4] = test system: hiPSC-derived nociceptors; assay: Multiwell microelectrode array; type: cell-based, human
[5] = test system: p-eIF2α; assay: Immunocytochemistry of p-eIF2α in primary mouse DRGs; type: cell-based; details: approximately 16 h, vs vehicle (0.01% DMSO)
How it was run: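 Primary mouse DRG neurons were cultured overnight in Neurobasal A, then exposed for ~16 h to test compounds (30–1000 nM) or 0.01% DMSO. Cells were formalin-fixed, blocked in 10% goat serum with 0.1% Triton X-100, and immunostained for p-eIF2α (Alexa 555) and peripherin (Alexa 488) with DAPI. p-eIF2α was quantified as mean gray intensity in peripherin-positive neurons. One-way ANOVA with Tukey's test; mean ± SEM.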

[6] = test system: HEK293 cells; assay: Cytotoxicity in HEK293 cells, resazurin reduction assay; type: cell-based; details: 24 h; for cell death at 30 μM: resazurin (Figure 7A); for LD50: 0.03-30 μM, logarithmic nonlinear regression curve (Figure 7B)
[7] = test system: mice with neuropathic pain; details: through σ2R/TMEM97; cited from earlier work

For veraguamide C, which “cytotoxicity, in words” value [1] is on record?
Its value is “nontoxic”.

What about the “cytotoxicity, in words” value [2] of the same compound?
Its value is “mild cytotoxicity”.

Which “Maximum fluorescence during the SOCE response (mean)” value ([3]; 0.1% DMSO, max ΔF/F0, after reintroduction of extracellular Ca2+, vehicle mean = 2.126, no significant difference) does the source give for `C#CCCC[C@H]1OC(=O)[C@H](C(C)C)N(C)C(=O)[C@@H]2CCCN2C(=O)[C@H]([C@@H](C)CC)OC(=O)[C@H]([C@@H](C)CC)N(C)C(=O)[C@H]([C@@H](C)CC)NC(=O)[C@H]1C` [Ver E, veraguamide E] here?
The value was 1.929.

And the “DRG excitability during coapplication with thapsigargin, in words” value ([3]; compared to thapsigargin alone, P < 0.01)?
Its value is “significantly increased DRG excitability”.

And the “SOCE response, in words” value ([3]; upon reintroduction of extracellular Ca2+)?
Its value is “no significant change”.

And the “neuronal activity at 24 h, in words” value ([4]; 30 μM, 37 °C, 24-h time point)?
The value was “returning to baseline”.

And the “effect on activity at 42 °C (heat ramp 37 to 42 °C), in words” value ([4]; 42 °C, Ver E vs vehicle (DMSO))?
Its value is “no significant effect; also recorded: nonsignificant decrease”.

What about the “p-eIF2α levels (mean gray intensity), in words” value ([5]; Ver E 100 nM) of the same compound?
Its value is “No observable differences”.

What about the “p-eIF2α levels (mean gray intensity), in words” value ([5]; Ver E 1000 nM) of the same compound?
Its value is “No observable differences”.

What about the “cytotoxicity, in words” value ([6]; 0.03 μM to 30 μM, resazurin) of the same compound?
The value was “no evidence of cytotoxicity”.

What about the “cell death at 30 μM” value [6] of the same compound?
The value was “no cytotoxicity”.

And the LD50 ([6]; resazurin)?
Its LD50 is “no detectable LD50”.

With `C[C@@H]1CC[C@@]2(OC1)O[C@H]1[C@@H](O)[C@H]3[C@@H]4CC[C@H]5C[C@@H](O[C@@H]6O[C@H](CO)[C@H](O[C@@H]7O[C@H](CO)[C@@H](O)[C@H](O[C@@H]8OC[C@@H](O)[C@H](O)[C@H]8O)[C@H]7O[C@@H]7O[C@H](CO)[C@H](O)[C@H](O[C@@H]8O[C@H](CO)[C@@H](O)[C@H](O)[C@H]8O)[C@H]7O)[C@H](O)[C@H]6O)[C@H](O)C[C@]5(C)[C@H]4CC[C@]3(C)[C@H]1[C@@H]2C` [digitonin, reference compound] as the compound, how does the “cell death at 30 μM” value [6] read?
Its value is 100%.

And the LD50 ([6]; resazurin)?
Its LD50 is 9.68 µM.

What does the source list for `OCCCN1CCC2CC1c1cc(-c3ccc(C(F)(F)F)cc3)ccc12` (stereo not shown) [FEM-1689, reference compound]?
p-eIF2α expression (mean gray intensity), in words ([5]; FEM-1689 30 nM): marked reduction; analgesic effect, in words [7]: drives analgesic responses
